From ChEMBL document CHEMBL1139389, “Discovery of the Poly(ADP-ribose) polymerase (PARP) inhibitor 2-[(R)-2-methylpyrrolidin-2-yl]-1H-benzimidazole-4-carboxamide (ABT-888) for the treatment of cancer” (J Med Chem, 2009)

Tests used:
[1] = Cmax in Sprague-Dawley rat at 5 mg/kg, po; assay type: ADME, organism-based; set-up: dose 5 mg/kg, route oral; settings: in vivo
[2] = Clearance in cynomolgus monkey at 2.5 mg/kg; assay type: ADME, organism-based, Macaca fascicularis; set-up: dose 2.5 mg/kg; settings: in vivo
[3] = Volume of distribution at steady state in Sprague-Dawley rat at 5 mg/kg; assay type: ADME, organism-based; set-up: dose 5 mg/kg; settings: in vivo, read-out: Vdss
[4] = Oral bioavailability in Beagle dog at 2.5 mg/kg; assay type: ADME, organism-based, Canis lupus familiaris; settings: in vivo
[5] = Oral bioavailability in Sprague-Dawley rat at 5 mg/kg; assay type: ADME, organism-based; settings: in vivo
[6] = AUC in CD1 mouse at 10 mg/kg, po; assay type: ADME, organism-based; set-up: dose 10 mg/kg, route oral; settings: plasma
In short: (§1)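 Mouse PK: oral dose 10 mg/kg in 2.5% EtOH, 1 drop Tween-80, 25% PEG400 in PBS; iv dose 3 mg/kg in 2.5% EtOH, 5% DMSO, 1 drop Tween-80, 25% PEG400 in PBS. Oral bioavailability, iv half-life, oral AUC and Cmax derived from plasma profiles.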

[7] = Clearance in CD1 mouse at 10 mg/kg; assay type: ADME, organism-based; set-up: dose 10 mg/kg; settings: in vivo
In short: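 Mouse pharmacokinetics. Oral dose of 10 mg/kg in 2.5% EtOH, 1 drop Tween-80 and 25% PEG400 in PBS. Intravenous dose of 3 mg/kg in 2.5% EtOH, 5% DMSO, 1 drop Tween-80 and 25% PEG400 in PBS.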

[8] = Volume of distribution at steady state in CD1 mouse at 10 mg/kg; assay type: ADME, organism-based; set-up: dose 10 mg/kg; settings: in vivo, read-out: Vdss
[9] = Cmax in cynomolgus monkey at 2.5 mg/kg, po; assay type: ADME, organism-based, Macaca fascicularis; set-up: dose 2.5 mg/kg, route oral; settings: in vivo
[10] = Volume of distribution at steady state in cynomolgus monkey at 2.5 mg/kg; assay type: ADME, organism-based, Macaca fascicularis; set-up: dose 2.5 mg/kg; settings: in vivo, read-out: Vdss
[11] = Clearance in Beagle dog at 2.5 mg/kg; assay type: ADME, organism-based, Canis lupus familiaris; set-up: dose 2.5 mg/kg; settings: in vivo
[12] = Half life in Beagle dog at 2.5 mg/kg, iv; assay type: ADME, organism-based, Canis lupus familiaris; set-up: dose 2.5 mg/kg, route intravenous; settings: in vivo
[13] = AUC in cynomolgus monkey at 2.5 mg/kg, po; assay type: ADME, organism-based, Macaca fascicularis; set-up: dose 2.5 mg/kg, route oral; settings: plasma
[14] = Volume of distribution at steady state in Beagle dog at 2.5 mg/kg; assay type: ADME, organism-based, Canis lupus familiaris; set-up: dose 2.5 mg/kg; settings: in vivo, read-out: Vdss
[15] = Half life in Sprague-Dawley rat at 5 mg/kg, iv; assay type: ADME, organism-based; set-up: dose 5 mg/kg, route intravenous; settings: in vivo
[16] = Oral bioavailability in cynomolgus monkey at 2.5 mg/kg; assay type: ADME, organism-based, Macaca fascicularis; settings: in vivo
[17] = Half life in CD1 mouse at 3 mg/kg, iv; assay type: ADME, organism-based; set-up: dose 3 mg/kg, route intravenous; settings: in vivo; in short: as §1
[18] = Cmax in CD1 mouse at 10 mg/kg, po; assay type: ADME, organism-based; set-up: dose 10 mg/kg, route oral; settings: in vivo; in short: as §1
[19] = Clearance in Sprague-Dawley rat at 5 mg/kg; assay type: ADME, organism-based; set-up: dose 5 mg/kg; settings: in vivo
[20] = Half life in cynomolgus monkey at 2.5 mg/kg, iv; assay type: ADME, organism-based, Macaca fascicularis; set-up: dose 2.5 mg/kg, route intravenous; settings: in vivo
[21] = Oral bioavailability in CD1 mouse at 10 mg/kg; assay type: ADME, organism-based; settings: in vivo; in short: as §1
[22] = AUC in Beagle dog at 2.5 mg/kg, po; assay type: ADME, organism-based, Canis lupus familiaris; set-up: dose 2.5 mg/kg, route oral; settings: plasma
[23] = Cmax in Beagle dog at 2.5 mg/kg, po; assay type: ADME, organism-based, Canis lupus familiaris; set-up: dose 2.5 mg/kg, route oral; settings: in vivo
[24] = AUC in Sprague-Dawley rat at 5 mg/kg, po; assay type: ADME, organism-based; set-up: dose 5 mg/kg, route oral; settings: plasma

Cmax [1]: 0.6 µg/mL
clearance [2]: 1.4 L/h/kg
Vd [3]: 7.5 L/kg
bioavailability [4]: 48%
bioavailability [5]: 72%
AUC [6]: 1.1 µg·h/mL
clearance [7]: 6.2 L/h/kg
Vd [8]: 10.3 L/kg
Cmax [9]: 0.2 µg/mL
Vd [10]: 3 L/kg
clearance [11]: 0.9 L/h/kg
half-life [12]: 2.2 h
AUC [13]: 0.7 µg·h/mL
Vd [14]: 2.9 L/kg
half-life [15]: 2.4 h
bioavailability [16]: 39%
half-life [17]: 1.2 h
Cmax [18]: 0.8 µg/mL
clearance [19]: 2 L/h/kg
half-life [20]: 1.5 h
bioavailability [21]: 66%
AUC [22]: 1.4 µg·h/mL
Cmax [23]: 0.5 µg/mL
AUC [24]: 1.9 µg·h/mL
SMILES: C[C@@]1(c2nc3c(C(N)=O)cccc3[nH]2)CCCN1
